Shown are actives, neighbours in structure and some others; about 1.9% of the full set was active somewhere.
Runt-SMMHC FRET – Runt domain-CBFb-SMMHC interaction inhibition; Q01196+Q13951; Cerulean-Runt/Venus-CBFb-SMMHC FRET ratio 530/480, 1 h; inhibition, % at 20 µM; 220,000 compounds, 0.74% hits; AID 1434;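 active = mean inhibition across duplicate retests at 20 µM reaching about 50%, limit read from the data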;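 also: 0% = DMSO wells and 100% = wells with excess untagged CBFb-SMMHC; inhibitors lower the FRET ratio by blocking Runt binding to CBFb-SMMHC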
Tb hexokinase – T. brucei hexokinase 1 inhibition | recombinant TbHK1, G6PDH-coupled NADH A340 | inhibition, % at 10 µM | 220,000 compounds, 0.11% hits | AID 1430;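 active = inhibition of 50% or more in the single-dose primary screen; inactive = inhibition below 50%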
Hck Nef HTS – blocks Nef-activated human Hck kinase. inhibition, % at 20 µM. 220,000 compounds, 0.68% hits. Recombinant Hck-YEEI plus Nef, Z-Lyte FRET kinase assay;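 active = Hck-Nef kinase inhibition above about 50%, limit read from the data; inactive = inhibition below that limit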;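 also: 0% = DMSO with Hck plus Nef and 100% = Hck alone without Nef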
Target sequence (P08631 whole entry, looked up): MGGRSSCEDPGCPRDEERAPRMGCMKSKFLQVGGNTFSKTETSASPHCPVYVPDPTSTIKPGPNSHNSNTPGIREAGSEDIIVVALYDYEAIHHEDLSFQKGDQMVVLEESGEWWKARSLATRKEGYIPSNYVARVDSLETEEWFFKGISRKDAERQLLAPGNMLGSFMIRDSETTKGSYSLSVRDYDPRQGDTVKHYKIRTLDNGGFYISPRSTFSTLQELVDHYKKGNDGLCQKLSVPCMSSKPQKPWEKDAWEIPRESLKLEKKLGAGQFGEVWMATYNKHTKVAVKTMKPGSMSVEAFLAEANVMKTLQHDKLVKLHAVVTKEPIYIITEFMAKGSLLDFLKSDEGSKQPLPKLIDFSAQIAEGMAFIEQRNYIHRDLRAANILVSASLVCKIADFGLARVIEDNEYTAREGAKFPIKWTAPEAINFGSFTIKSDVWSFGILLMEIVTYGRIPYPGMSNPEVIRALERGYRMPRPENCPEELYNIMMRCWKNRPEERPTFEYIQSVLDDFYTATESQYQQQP
RanGTP-Imp inh – disruptors of Ran-importin-beta complex formation – biochemical, FRET, CFP-Ran, YFP-importin-beta, homogeneous, primary screen | AID 2216 | 300,000 compounds, 1.1% hits | cell-free CFP-Ran/YFP-importin-beta FRET ratio | inhibition, % (concentration not given with the values);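 active = more than half of the replicate wells show a fall in the fluorescence ratio signal beyond about 16%, limit read from the data, passing the limit was not always enough; inconclusive = exactly half of the replicate wells pass the set limit; inactive = fewer than half of replicates pass the limit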;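 also: 0% = DMSO wells and 100% = Ran loaded with GDP instead of GTP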
Runt-CBFb FRET – blocks binding of human RUNX1 Runt domain to CBFb. Cerulean-Runt/Venus-CBFb FRET ratio 530/480, 1 h. inhibition, % at 20 µM. 220,000 compounds, 0.46% hits. AID 1496;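 active = inhibition over about 50% at 20 µM in the single-dose screen, limit read from the data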;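 also: 0% = DMSO wells and 100% = excess unlabeled CBFb competitor control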
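test system = Cerulean-tagged RUNX1 Runt domain (FRET donor) fusion protein | reagent = Venus-CBFb binding partner, 100 nM | incubation = protein complex preformed 1 h, compound exposure 1 h, room temperature, dark | detection = FRET fluorescence | read-out basis = loss of energy transfer signal | controls = 5 µM unlabeled CBFb as full-inhibition high control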
Hck-Nef confirm – confirmation of Hck-Nef kinase inhibitors | Recombinant Hck-YEEI:Nef, Z-Lyte FRET kinase assay | AID 463188 | 1,300 compounds, 28% hits | shares compounds with Hck Nef HTS | calls only at 10 µM;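 active = average inhibition of at least 50%, with Z-scores no higher than 3 in both the phospho-tyrosine peptide and fluorescence counterscreens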
* = called active by the depositor; i = inactive; ? = inconclusive; / = no result shown; + = active, no number.

SMILES | Runt-SMMHC FRET | Tb hexokinase | Hck Nef HTS | RanGTP-Imp inh | Runt-CBFb FRET | Hck-Nef confirm
O=C(CSc1nc2ccccc2s1)Nc1ccc(Cl)c(C(=O)O)c1 | 16.6 | 2.9 | 38.1 | 3.4 | 16.1 | /
O=C1ON=C(c2ccccc2)/C1=C\c1ccco1 | 36.7 | 16.1 | 53.9* | -4.8 | 8.9 | i
COc1ccc(C2C(C#N)=C(N)Oc3cccc(O)c32)cc1 (centres undefined) | / | / | / | 51.3* | / | /
Oc1ccc2ccccc2c1/C=N/Nc1ccccc1 | 10.2 | 2.7 | 3.5 | -4.3 | 8.2 | /
CC1(C(=O)OCC(=O)Nc2nc(-c3ccc(F)c(F)c3)cs2)CC1(Cl)Cl (centres undefined) | / | / | / | 5.1 | / | /
COc1ccc(NC(=O)NNc2cc(N3CCOCC3)nc(N3CCOCC3)n2)cc1 | 4.5 | -1.4 | 19.2 | 65.8* | 2.5 | /
Cc1cccn2c(=O)c3cc(C(=O)NCCCOC(C)C)sc3nc12 | / | / | / | -1.1 | / | /
Cc1nc(NC(=O)c2ccccc2)sc1-c1csc(Nc2ccc(C(=O)O)cc2)n1 | -5.1 | -47.4 | 92.9* | -6.7 | 12.0 | i
Fc1ccc(/C=N/Nc2ncnc3nc[nH]c23)cc1F | 1.5 | -44.6 | 67.5* | 0.5 | -5.4 | +
CN1CCc2c(C#N)c(N3CCOCC3)nc(NCC3CCCO3)c2C1 (centres undefined) | 6.3 | -11.5 | 10.6 | 70.5* | 32.6 | /
CCn1c(C)c(C(C)=O)c(N2CCN(c3ccc(OC)cc3)CC2)nc1=S | -38.7 | -11.4 | 3.7 | 83.8* | 8.7 | /
S=c1[nH]nc(-c2cccc(Cl)c2)n1/N=C/c1ccc(-c2ccccc2Br)o1 | 1.8 | -40.0 | 57.8* | ? | 1.4 | i
COC(=O)c1[nH]c2ccccc2c1CN1CCOCC1 | / | / | / | 1.6 | / | /
COc1cccc(NC(=O)Cn2c(=O)n(-c3cc(OC)c(OC)c(OC)c3)c(=O)c3ccccc32)c1 | -1.9 | -9.5 | 124.5* | -2.4 | 1.0 | i
CCCn1nc(NS(=O)(=O)c2cccc3nonc23)c2cc3cc(C)ccc3nc21 | / | / | / | 1.5 | / | /
CN(C)S(=O)(=O)c1cccc(NC(=O)c2ccc(-n3cncn3)c([N+](=O)[O-])c2)c1 | / | / | / | -4.4 | / | /
Cc1ccc(S(=O)(=O)c2nnn(-c3cccc(F)c3)c2N)cc1 | -6.7 | -1.7 | 24.0 | 2.2 | -1.7 | /
CN(C)/C=C/c1c([N+](=O)[O-])c2ccc(O)cc2n1-c1ccccc1 | 4.3 | -11.1 | 104.5* | 0.9 | 7.3 | /
CN1CCc2cc3c(c4c2[C@H]1[C@H](O)c1ccccc1-4)OCO3 | 78.9 | 1.3 | -1.8 | -2.4 | -149.6 | /
COc1cc2ncnc(NCc3cccs3)c2cc1OC | -1.3 | -2.1 | 56.8* | 4.5 | -1.4 | i
CCS(=O)(=O)Nc1cccc(-c2nc3cccnc3s2)c1 | -2.4 | -14.9 | 22.3 | -0.2 | 0.4 | /
Cc1c(C)n2c(SCC(=O)N3CC(C)OC(C)C3)nnc2[nH]c1=O (centres undefined) | / | / | / | -3.5 | / | /
O=C(NNc1cc(N2CCOCC2)nc(N2CCOCC2)n1)c1ccc(Cl)cc1Cl | -5.3 | 14.2 | 1.8 | 75.7* | 3.6 | /
O=C(CCNC(=O)C1CCN(S(=O)(=O)c2ccc(F)cc2)CC1)NC1CC1 | / | / | / | -0.4 | / | /
O=C(NN1C(=O)/C(=C/C=C/c2ccco2)SC1=S)c1ccccc1O | -5.6 | 62.6* | 82.6* | -0.9 | 26.9 | +
O=c1[nH][nH]cc1C=Nc1ccc(Oc2ccccc2)cc1 | -3.0 | -11.6 | 163.8* | -1.6 | -1.0 | +
Cc1ccc(NC(=O)Cn2c(O)c(N=NC(=O)c3cc4ccccc4cc3O)c3ccccc32)cc1 | -12.4 | 23.2 | 51.2* | / | -2.1 | i
CCOC(=O)c1cc2c(=O)n3ccccc3nc2n(C(C)C)c1=NC(=O)c1ccncc1 | 169.8* | -13.7 | 10.7 | 84.6* | 92.4* | /
O=C(COc1ccc2ccc(=O)oc2c1)NC1CCCC1 | / | / | / | 3.1 | / | /
CCc1ccc(N(C(=O)c2snc(C(N)=O)c2N)C(C(=O)NC2CCCC2)c2ccco2)cc1 (centres undefined) | / | / | / | 5.2 | / | /

Screening data: PubChem BioAssay, several laboratories
